Screening data from PubChem.
sdo1 growth – growth rescue of sdo1-depleted yeast, primary screen, S. cerevisiae, bone marrow failure model; AID 817, 2007; S. cerevisiae sdo1-depleted JHY4D growth rescue, OD600 30 h; stronger effect = higher value; pdr5 snq2 efflux-pump mutant strain; 0.21% of 140,000 active; z-score at 10 µM;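 active = z-score above 3 at both the 24 hr and the 30 hr optical density reads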;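 note: z-score against mean and SD of all compound wells on the same plate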
NCF1 inh – p47phox/p22phox peptide binding inhibitors, primary screen, biochemical, uHTS, NADPH oxidase regulatory subunit; Neutrophil cytosol factor 1 (Homo sapiens), P14598; fluorescence polarization, 2 h; inhibition, % at 24.7 µM; 0.53% of 220,000 active; AID 1274, 2008;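 active = inhibition above about 30%, limit read from the data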;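 note: 0% = p47phox with labelled peptide and 100% = labelled peptide alone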
BB579 growth dn – growth inhibitors of yeast BB579 in restrictive medium, primary screen, yeast lifespan-shortening project, S. cerevisiae. AID 804, 2007. inhibition, % at 10 µM. OD615, 48 h. 0.51% of 140,000 active;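 active = inhibition above a set limit, 3 SD over the mean compound inhibition, cut at about 44% in these data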
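Test system: S. cerevisiae DeaD strain BB579 yeast; Medium: restrictive CSMM-D medium; Compound: one dose, 10 µM compound with 0.25% DMSO; Incubation: 4 h cell preincubation, 48 h compound exposure, 30 °C humidified; Signal: OD at 615 nm; Benchmarks: amphotericin B at 10 µg/mL as positive control.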
RBBP9 inhibitor – human RBBP9 inhibitors, primary screen, biochemical, fluorescence polarization, FP-Rh probe, HTS. 0.2% of 220,000 active. Serine hydrolase RBBP9 (Homo sapiens), O75884. recombinant RBBP9. inhibition, % at 7.94 µM;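 active = inhibition above the campaign mean of all tested compounds plus 3 SD, cut at about 14% in these data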;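 note: plate controls were DMSO wells with RBBP9 for no effect and wells lacking RBBP9 protein for full effect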
Target sequence (O75884 whole entry, looked up): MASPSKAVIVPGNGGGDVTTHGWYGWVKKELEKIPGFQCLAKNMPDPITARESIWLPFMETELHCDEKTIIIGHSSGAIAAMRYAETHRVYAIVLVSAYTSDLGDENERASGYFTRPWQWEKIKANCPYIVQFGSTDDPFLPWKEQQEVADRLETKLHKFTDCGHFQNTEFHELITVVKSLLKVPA
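System: RBBP9 protein / Quantity: 2.5 µM RBBP9 dispensing solution, before mixing / Also added: Serine-hydrolase probe FP-Rh, 375 nM pre-mixing / Dosing: 7.94 µM single dose, 0.794% DMSO / Timing: enzyme-compound preincubation 30 min, then probe labeling 45 min, 25 °C / Signal: FP readout at 525/598 nm / Controls: DMSO-treated enzyme wells and wells lacking RBBP9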
TbHK1 inh – Trypanosoma brucei hexokinase 1 inhibitors, primary screen, biochemical, G6PDH-coupled NADH absorbance, MLSCN library. hexokinase 1 [Trypanosoma brucei]. recombinant TbHK1, G6PDH-coupled NADH A340. inhibition, % at 10 µM. 0.11% of 220,000 active. AID 1430, 2008;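 active = inhibition of 50% or more in the single-dose primary screen; inactive = inhibition below 50%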
Yeast lifespan up – compounds extending yeast replicative lifespan, primary screen, S. cerevisiae, OD615 | S. cerevisiae growth with nicotinamide; deaD strain in restrictive glucose medium | inhibition of the nicotinamide effect, % at 10 µM | 0.68% of 130,000 active | AID 775, 2007;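 active = inhibition above a set limit, placed 3 SD over the median of all compounds, cut at about 26% in these data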;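 note: 0% = nicotinamide-treated wells and 100% = cells grown without nicotinamide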
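Buffer or medium: CSMM-D glucose medium, restrictive; test system: modified budding yeast, DeaD strain; compound: single dose 10 µM compound, 0.25% DMSO; schedule: culture preincubation 4 h, compound exposure 48 h, both 30 °C; detection: optical density (absorbance) at 615 nm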
* = called active by the depositor; nt = no result shown. Rows were chosen to be rich in hits. Some 1.6% of all compounds tested hit in one or more screens of this group.

SMILES | sdo1 growth | NCF1 inh | BB579 growth dn | RBBP9 inhibitor | TbHK1 inh | Yeast lifespan up
C=C(C)COc1ccc(-c2[nH]ncc2-c2ccccc2OC)c(O)c1 | -2.2 | -6 | 90* | -4 | 8 | -11
O=C(O)CSc1cccc[n+]1[O-] | 0.1 | -4 | 90* | 4 | 4 | -3
CCc1ccc(OC2=NS(=O)(=O)c3ccccc32)cc1 | nt | -4 | nt | -10 | -1 | nt
CC(=O)Nc1ccc(OS(=O)(=O)c2ccc(C(C)(C)C)cc2)cc1 | nt | -2 | nt | -12 | -2 | nt
Cc1ccc(SCC(=O)N=C2NC(=O)CS2)cc1 | nt | -13 | nt | -4 | 7 | nt
COC(CNC(=O)C(=O)NCC1OCCN1C(=O)c1ccc(Cl)cc1)OC (stereo not drawn) | 0.41 | 2 | -5 | -12 | 1 | -2
CCCOC(=O)c1ccc(Oc2cn[nH]c2-c2ccc(OC)cc2O)cc1 | -1.8 | -30 | 69* | -9 | 0 | -7
CC(C)Cc1nnc(NS(=O)(=O)c2ccc(Cl)cc2)s1 | 0.61 | -8 | -18 | -4 | -5 | 26*
CC(=O)CSc1nnc(-c2cnccn2)n1-c1ccccc1 | 0.12 | 40* | -41 | -2 | -2 | -3
CC(C(=O)c1ccccc1)n1c(N2CCOCC2)nc2c1c(=O)n(C)c(=O)n2C (stereo not drawn) | 0.8 | 55* | -76 | 0 | 1 | -12
CCC(NC(=O)c1ccccc1NC(=O)c1ccco1)C(=O)NNC(=O)c1ccncc1 (stereo not drawn) | nt | -11 | nt | -7 | -7 | nt
CC(C)(C)N1OC2CC1c1nc3ccccc3n1C2 (stereo not drawn) | nt | 50* | nt | nt | -2 | nt
O=C(N/N=C/c1coc2ccccc2c1=O)c1cn(-c2ccccc2)nc1-c1ccccc1 | -0.21 | -16 | -45 | -11 | -5 | 28*
CC1=CC(=O)c2c(O)ccc(O)c2C1=O | nt | -23 | nt | 16* | 8 | nt
NNC(=O)c1csc(Cc2c(Cl)sc3ccc(Cl)cc23)n1 | nt | 0 | nt | -9 | -1 | nt
CC[n+]1c(C)cc2c(sc3ccccc32)c1C | nt | 33* | nt | -1 | 2 | nt
Cn1ncc(C#N)c1/N=C/N1CCOCC1 | 1.6 | -6 | -54 | -9 | 2 | 40*
CC(C)(C)C1CCC2(CC1)NC(=S)N(c1ccccc1)N2 (stereo not drawn) | -2 | -12 | -14 | -3 | 6 | nt
CCCn1nc(C(=O)OCC(=O)c2c(N)n(C)c(=O)n(C)c2=O)c2ccccc2c1=O | nt | -4 | nt | -7 | -5 | nt
COc1ccc(C2c3ccsc3CCN2C(=O)C(C)(C)C)cc1 (stereo not drawn) | nt | -4 | nt | 0 | -5 | nt
O=C(Cn1cc2c(n1)CCCC2)NCc1ccccn1 | 0.87 | 49* | -2 | 6 | -4 | -8
Cc1nc(N2CCCCC2)nc(N2CCCCC2)c1C=O | nt | nt | nt | -3 | -30 | nt
O=C1C2C3C=CC(C2C(=O)N1c1ccccc1O)C1C2C(=O)N(c4ccccc4O)C(=O)C2C31 (stereo not drawn) | nt | -4 | nt | -14 | 1 | nt
CC1(CCc2ccccc2)NC(=S)N(c2ccccc2)N1 (stereo not drawn) | -1.9 | -2 | 96* | 3 | 31 | -8
COC(=O)CSC1=NS(=O)(=O)c2ccccc21 | -1.2 | -2 | -59 | 4 | 1 | -2
CCCn1c(N)c(N(CCOC)C(=O)/C=C/c2ccc(C(=O)OC)cc2)c(=O)[nH]c1=O | nt | -9 | nt | -7 | -5 | nt
CC(C)(CCl)C(=O)Nc1ccnc(-c2ccncc2)n1 | nt | 9 | nt | -14 | -7 | nt
Cc1cc(Br)ccc1OCCCCN1CCCCC1 | nt | 48* | nt | 5 | 4 | nt
Cc1ccc(-c2cc(C(=O)N3N=C(C(F)F)CC3(O)C(F)F)c3ccccc3n2)cc1C (stereo not drawn) | -2.8 | -1 | 68* | -10 | -12 | -8
CCOC(=O)CSc1nnc(NC(=O)c2cc([N+](=O)[O-])cc([N+](=O)[O-])c2)s1 | 0.5 | 36* | -16 | -4 | 13 | -2
